Data taken from ChEMBL document CHEMBL3045116, “Synthesis and biological evaluation of 2-(5-substituted-1-((diethylamino)methyl)-2-oxoindolin-3-ylidene)-N-substituted-hydrazinecarbothioamides” (Med Chem Res, 2013).

Key:
Influenza B virus = test: Antiviral activity against Influenza B virus infected in MDCK cells assessed as reduction of virus-induced cytopathic effect after 3 days by colorimetric formazan-based MTS assay; type: functional, organism-based; conditions: 72 h
In short: (§1)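 Confluent cell monolayers were infected with 100 CCID50 of virus, and serial dilutions of compound were added at the time of infection.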

Influenza A virus H3N2 = test: Antiviral activity against Influenza A virus H3N2 infected MDCK cells assessed as reduction of virus-induced cytopathic effect after 3 days by colorimetric formazan-based MTS assay; type: functional, organism-based; conditions: 72 h; in short: as §1
Human alphaherpesvirus 1 [1] = test: Antiviral activity against Human herpesvirus 1 strain KOS infected human HEL cells assessed as reduction of virus-induced cytopathic effect after 3 days by colorimetric formazan-based MTS assay; type: functional, organism-based; conditions: Human alphaherpesvirus 1, KOS, 72 h; in short: as §1
Felid alphaherpesvirus 1 = test: Antiviral activity against Felid herpesvirus 1 infected cat CRFK cells assessed as reduction of virus-induced cytopathic effect after 3 days by colorimetric formazan-based MTS assay; type: functional, organism-based; conditions: Felid alphaherpesvirus 1, CRFK, 72 h
In short: (§2)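 Cells grown to confluency in 96-well plates ([…], Vero for lines 9–10) were infected with 100 CCID50 of virus, and serial compound dilutions were added at infection. Plates were incubated at 37 °C for 3 days, until complete CPE appeared in untreated virus controls.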

[2] = system: Feline infectious peritonitis virus; test: Antiviral activity against Feline Infectious peritonitis virus infected cat CRFK cells assessed as reduction of virus-induced cytopathic effect after 3 days by colorimetric formazan-based MTS assay; type: functional, organism-based; conditions: Alphacoronavirus 1, CRFK, 72 h; in short: as §1
[3] = Cytotoxicity against Felis catus (cat) CRFK cells assessed as change in cellular morphology; type: cell-based; conditions: crfk
In short: (§3)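 Uninfected cells were exposed to compound in parallel with the antiviral cultures. The read-out is the minimum cytotoxic concentration that causes a microscopically detectable alteration of normal cell morphology.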

[4] = Inhibition of beta lactamase assessed as increase in time taken for iodine decolorization relative to control; parameters: concentration or dose not given beside the values; conditions: concentration not given here
[5] = Inhibition of beta lactamase assessed as time for decolorization of iodine (reference value: 79.5 secs)
CCRF-CEM = test: Cytotoxicity against Homo sapiens (human) CEM cells assessed as growth inhibition after 72 hr by coulter counter analysis; type: functional, cell-based
In short: (§4)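 Cells in growth medium were allowed to proliferate with variable compound amounts at 37 °C in a humidified CO2 atmosphere. Incubation ran 48 h for L1210, 72 h for CEM and 96 h for HeLa. Cells were then counted with a Coulter counter.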

L1210 = test: Cytotoxicity against Mus musculus (mouse) L1210 cells assessed as growth inhibition after 48 hr by coulter counter analysis; type: functional, cell-based; conditions: L1210, 48 h; in short: as §4
Influenza A virus = test: Antiviral activity against Unidentified Influenza A virus (H1N1) infected MDCK cells assessed as reduction of virus-induced cytopathic effect after 3 days by colorimetric formazan-based MTS assay; type: functional, organism-based; conditions: 72 h; in short: as §1
[6] = (§5) Cytotoxicity against MDCK cells assessed as change in cellular morphology; type: cell-based, Canis lupus familiaris; conditions: dog, MDCK cells; in short: as §3
MDCK = test: as §5; type: cell-based, Canis lupus familiaris; conditions: dog, mdck; in short: as §3
Punta Toro virus = test: Antiviral activity against Punta Toro virus infected in African green monkey Vero cells assessed as reduction of virus-induced cytopathic effect after 3 days by colorimetric formazan-based MTS assay; type: functional, organism-based; conditions: 72 h; in short: as §1
Coxsackievirus B4 [7] = test: Antiviral activity against Human coxsackievirus B4 infected African green monkey Vero cells assessed as reduction of virus-induced cytopathic effect after 3 days by colorimetric formazan-based MTS assay; type: functional, organism-based; conditions: Enterovirus B, 72 h; in short: as §1
Respirovirus muris = test: Antiviral activity against Sendai virus infected African green monkey Vero cells assessed as reduction of virus-induced cytopathic effect after 3 days by colorimetric formazan-based MTS assay; type: functional, organism-based; conditions: 72 h
[8] = system: Mammalian orthoreovirus 1; test: Antiviral activity against Mammalian orthoreovirus 1 infected African green monkey Vero cells assessed as reduction of virus-induced cytopathic effect after 3 days by colorimetric formazan-based MTS assay; type: functional, organism-based; conditions: Mammalian orthoreovirus 1, Vero, 72 h; in short: as §2
Human respirovirus 3 = test: Antiviral activity against Human parainfluenza virus 3 infected African green monkey Vero cells assessed as reduction of virus-induced cytopathic effect after 3 days by colorimetric formazan-based MTS assay; type: functional, organism-based; conditions: Human respirovirus 3, Vero, 72 h; in short: as §2
[9] = Cytotoxicity against Chlorocebus aethiops (African green monkey) Vero cells assessed as change in cellular morphology; type: cell-based; conditions: chlorocebus sabaeus
[10] = system: Respiratory syncytial virus; test: Antiviral activity against Respiratory syncytial virus infected human HeLa cells assessed as reduction of virus-induced cytopathic effect after 3 days by colorimetric formazan-based MTS assay; type: functional, organism-based; conditions: 72 h; in short: as §1
[11] = system: Vesicular stomatitis virus; test: Antiviral activity against Vesicular stomatitis virus infected human HeLa cells assessed as reduction of virus-induced cytopathic effect after 3 days by colorimetric formazan-based MTS assay; type: functional, organism-based; conditions: 72 h; in short: as §1
Coxsackievirus B4 [12] = test: Antiviral activity against Human coxsackievirus B4 infected human HeLa cells assessed as reduction of virus-induced cytopathic effect after 3 days by colorimetric formazan-based MTS assay; type: functional, organism-based; conditions: Enterovirus B, 72 h; in short: as §1
[13] = (§6) Cytotoxicity against Homo sapiens (human) HeLa cells assessed as change in cellular morphology; type: cell-based; conditions: HeLa cells; in short: as §3
HeLa = test: as §6; type: cell-based; conditions: hela; in short: as §3
Human alphaherpesvirus 1 [14] = test: Antiviral activity against acyclovir-resistant thymidine kinase negative Human herpesvirus 1 strain KOS infected human HEL cells assessed as reduction of virus-induced cytopathic effect after 3 days by colorimetric formazan-based MTS assay; type: functional, organism-based; conditions: Human alphaherpesvirus 1, KOS, 72 h; in short: as §1
[15] = system: Vesicular stomatitis virus; test: Antiviral activity against Vesicular stomatitis virus infected human HEL cells assessed as reduction of virus-induced cytopathic effect after 3 days by colorimetric formazan-based MTS assay; type: functional, organism-based; conditions: 72 h; in short: as §1
Vaccinia virus = test: Antiviral activity against Vaccinia virus infected human HEL cells assessed as reduction of virus-induced cytopathic effect after 3 days by colorimetric formazan-based MTS assay; type: functional, organism-based; conditions: Orthopoxvirus vaccinia, 72 h; in short: as §1
Human alphaherpesvirus 2 = test: Antiviral activity against Human herpesvirus 2 strain G infected human HEL cells assessed as reduction of virus-induced cytopathic effect after 3 days by colorimetric formazan-based MTS assay; type: functional, organism-based; conditions: Human alphaherpesvirus 2, strain G, 72 h; in short: as §1
[16] = Cytotoxicity against Homo sapiens (human) HEL cells assessed as change in cellular morphology; type: cell-based
Candida albicans = test: Antifungal activity against Candida albicans assessed as growth inhibition at 50 ug/ml by cup-plate method (reference value: 8 to 10 mm); type: functional; conditions: read-out: DIZ
Aspergillus niger = test: Antifungal activity against Aspergillus niger assessed as growth inhibition at 50 ug/ml by cup-plate method (reference value: 8 to 10 mm); type: functional; conditions: read-out: DIZ
Salmonella typhi = test: Antibacterial activity against Salmonella enterica subsp. enterica serovar Typhi assessed as growth inhibition at 50 ug/ml by cup-plate method (reference value: 8 to 10 mm); type: functional; conditions: read-out: DIZ
Proteus vulgaris = test: Antibacterial activity against Proteus vulgaris assessed as growth inhibition at 50 ug/ml by cup-plate method (reference value: 8 to 10 mm); type: functional; conditions: read-out: DIZ
Escherichia coli = test: Antibacterial activity against Escherichia coli assessed as growth inhibition at 50 ug/ml by cup-plate method (reference value: 8 to 10 mm); type: functional; conditions: read-out: DIZ
Bacillus subtilis = test: Antibacterial activity against Bacillus subtilis assessed as growth inhibition at 50 ug/ml by cup-plate method (reference value: 8 to 10 mm); type: functional; conditions: read-out: DIZ
Klebsiella pneumoniae = test: Antibacterial activity against Klebsiella pneumoniae assessed as growth inhibition at 50 ug/ml by cup-plate method (reference value: 8 to 10 mm); type: functional; conditions: read-out: DIZ
Staphylococcus aureus = test: Antibacterial activity against Staphylococcus aureus assessed as growth inhibition at 50 ug/ml by cup-plate method (reference value: 8 to 10 mm); type: functional; conditions: read-out: DIZ

CCN(CC)CN1C(=O)/C(=N/NC(=S)Nc2ccccc2)c2cc(Cl)ccc21
EC50 (Influenza B virus): > 0.8 µM
EC50 (Influenza A virus H3N2): > 0.8 µM
EC50 (Human alphaherpesvirus 1 [1]): > 20 µM
EC50 (Felid alphaherpesvirus 1): > 4 µM
EC50 [2]: > 4 µM
CC50 [3]: 6.9 µM
inhibition [4]: 49.2%
TIME [5]: 0.0434 h
IC50 (CCRF-CEM): 40 µM
IC50 (L1210): 49 µM
EC50 (Influenza A virus): > 0.8 µM
MCC [6]: ≥ 800 nM
CC50 (MDCK): 3 µM
EC50 (Punta Toro virus): > 20 µM
EC50 (Coxsackievirus B4 [7]): > 20 µM
EC50 (Respirovirus muris): > 20 µM
EC50 [8]: > 20 µM
EC50 (Human respirovirus 3): > 20 µM
MCC [9]: 100 µM
EC50 [10]: > 20 µM
EC50 [11]: > 20 µM
EC50 (Coxsackievirus B4 [12]): > 20 µM
MCC [13]: ≥ 20 µM
CC50 (HeLa): 13.5 µM
EC50 (Human alphaherpesvirus 1 [14]): > 20 µM
EC50 [15]: > 20 µM
EC50 (Vaccinia virus): > 20 µM
EC50 (Human alphaherpesvirus 2): > 20 µM
MCC [16]: 100 µM
zone of inhibition at 50 µg/mL (Candida albicans): 21 mm
zone of inhibition at 50 µg/mL (Aspergillus niger): 11 mm
zone of inhibition at 50 µg/mL (Salmonella typhi): 11 mm
zone of inhibition at 50 µg/mL (Proteus vulgaris): 21 mm
zone of inhibition at 50 µg/mL (Escherichia coli): 11 mm
zone of inhibition at 50 µg/mL (Bacillus subtilis): 11 mm
zone of inhibition at 50 µg/mL (Klebsiella pneumoniae): 11 mm
zone of inhibition at 50 µg/mL (Staphylococcus aureus): 11 mm

CCN(CC)CN1C(=O)/C(=N/NC(=S)Nc2ccc(C)cc2)c2ccccc21
EC50 (Influenza B virus): > 0.16 µM
EC50 (Influenza A virus H3N2): > 0.16 µM
EC50 (Human alphaherpesvirus 1 [1]): 14 µM
EC50 (Felid alphaherpesvirus 1): > 0.8 µM
EC50 [2]: > 0.8 µM
CC50 [3]: 3.8 µM
inhibition [4]: 45.5%
TIME [5]: 0.0405 h
IC50 (CCRF-CEM): 12 µM
IC50 (L1210): 29 µM
EC50 (Influenza A virus): > 0.16 µM
MCC [6]: 800 nM
CC50 (MDCK): 0.2 µM
EC50 (Punta Toro virus): > 20 µM
EC50 (Coxsackievirus B4 [7]): > 20 µM
EC50 (Respirovirus muris): > 20 µM
EC50 [8]: > 20 µM
EC50 (Human respirovirus 3): > 20 µM
MCC [9]: 100 µM
EC50 [10]: > 20 µM
EC50 [11]: > 20 µM
EC50 (Coxsackievirus B4 [12]): > 20 µM
MCC [13]: ≥ 20 µM
CC50 (HeLa): 10.7 µM
EC50 (Human alphaherpesvirus 1 [14]): ≥ 20 µM
EC50 [15]: > 20 µM
EC50 (Vaccinia virus): 11 µM
EC50 (Human alphaherpesvirus 2): 12 µM
MCC [16]: 100 µM
zone of inhibition at 50 µg/mL (Candida albicans): 11 mm
zone of inhibition at 50 µg/mL (Aspergillus niger): 11 mm
zone of inhibition at 50 µg/mL (Salmonella typhi): 21 mm
zone of inhibition at 50 µg/mL (Proteus vulgaris): 11 mm
zone of inhibition at 50 µg/mL (Escherichia coli): 21 mm
zone of inhibition at 50 µg/mL (Bacillus subtilis): 21 mm
zone of inhibition at 50 µg/mL (Klebsiella pneumoniae): 11 mm
zone of inhibition at 50 µg/mL (Staphylococcus aureus): 21 mm

CCN(CC)CN1C(=O)/C(=N/NC(=S)Nc2ccc(C)cc2)c2cc(Cl)ccc21
EC50 (Influenza B virus): > 0.8 µM
EC50 (Influenza A virus H3N2): > 0.8 µM
EC50 (Human alphaherpesvirus 1 [1]): > 20 µM
EC50 (Felid alphaherpesvirus 1): > 4 µM
EC50 [2]: > 4 µM
CC50 [3]: 17.5 µM
inhibition [4]: 34.1%
TIME [5]: 0.0335 h
IC50 (CCRF-CEM): 4.6 µM
IC50 (L1210): 9.5 µM
EC50 (Influenza A virus): > 0.8 µM
MCC [6]: 4000 nM
CC50 (MDCK): 11.3 µM
EC50 (Punta Toro virus): > 4 µM
EC50 (Coxsackievirus B4 [7]): > 4 µM
EC50 (Respirovirus muris): > 4 µM
EC50 [8]: > 4 µM
EC50 (Human respirovirus 3): > 4 µM
MCC [9]: ≥ 4 µM
EC50 [10]: > 4 µM
EC50 [11]: > 4 µM
EC50 (Coxsackievirus B4 [12]): > 4 µM
MCC [13]: ≥ 4 µM
CC50 (HeLa): > 100 µM
EC50 (Human alphaherpesvirus 1 [14]): > 20 µM
EC50 [15]: > 20 µM
EC50 (Vaccinia virus): > 20 µM
EC50 (Human alphaherpesvirus 2): > 20 µM
MCC [16]: 100 µM
zone of inhibition at 50 µg/mL (Candida albicans): 11 mm
zone of inhibition at 50 µg/mL (Aspergillus niger): 11 mm
zone of inhibition at 50 µg/mL (Salmonella typhi): 11 mm
zone of inhibition at 50 µg/mL (Proteus vulgaris): 11 mm
zone of inhibition at 50 µg/mL (Escherichia coli): 21 mm
zone of inhibition at 50 µg/mL (Bacillus subtilis): 11 mm
zone of inhibition at 50 µg/mL (Klebsiella pneumoniae): 11 mm
zone of inhibition at 50 µg/mL (Staphylococcus aureus): 11 mm
